In assay [1] the test system is A549. As to the kind of experiment: Antiproliferative activity against human A549 cells assessed as cell growth inhibition after 48 hrs by XTT assay. In kind it is functional, cell-based. The settings on record: A549, 48 h. Summed up: (§1)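 NB4 grown in RPMI 1640 with 10% FBS and penicillin/streptomycin, A549 and MCF-7 in DMEM, all at 37 °C and 5% CO2. Cells seeded at 1.5∙10⁴ (NB4) or 1.0∙10⁴ (A549, MCF-7) per well. Adherent lines dosed 24 h after plating, NB4 shortly after. Triplicate concentrations from 0.1 to 100, DMSO control at 0.5% v/v. After 48 h exposure, XTT added for 2 h. A450 minus A690 read, GI50 reported with SE.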

The test system of assay [2] is NB-4. In words: Induction of cell death in human NB4 cells assessed as elevated sub-G1 population at 10 uM after 48 hrs by flow cytometry. In kind it is functional, cell-based. The gist of the method: (§2)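 Cells seeded in 6-well plates at 1∙10⁶ (NB4) or 0.45∙10⁶ (A549, MCF-7) per well. Treated for 48 h at 10 (NB4, MCF-7), 20 and 30 (A549), or, for NB4, a lower 5; DMSO solvent control. Cell cycle phase distribution and sub-G1 measured by flow cytometry. Mean of two independent experiments.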

The nature of assay [3]: Antiproliferative activity against human NB4 cells assessed as cell growth inhibition after 48 hrs by XTT assay. It counts as functional, cell-based. The settings on record: NB-4, 48 h. Summed up:
as §1

Assay [4] deals with MCF7. In words: Antiproliferative activity against human MCF7 cells assessed as cell growth inhibition after 48 hrs by XTT assay. It counts as functional, cell-based. The settings on record: MCF7, 48 h. The gist of the method:
as §1

Assay [5] is described as follows: Cell cycle arrest in human NB4 cells assessed as increase in cell population at G2/M phase at 5 uM after 48 hrs by flow cytometry. It counts as functional, cell-based. The settings on record: NB-4. Summed up: as §2
Assay [6] has as its system A549. As to the kind of experiment: Cell cycle arrest in human A549 cells assessed as slight increase in cell accumulation at G2/M phase at 20 uM after 48 hrs by flow cytometry. It counts as functional, cell-based. The gist of the method: as §2
For assay [7], the system named is A549. As to the kind of experiment: Cell cycle arrest in human A549 cells assessed as slight increase in cell population at S phase at 20 uM after 48 hrs by flow cytometry. It counts as functional, cell-based. The gist of the method:
as §2

Assay [8] deals with MCF7. As to the kind of experiment: Cell cycle arrest in human MCF7 cells assessed as increase in cell population at G2/M phase at 10 uM after 48 hrs by flow cytometry. It counts as functional, cell-based. Summed up:
as §2

Assay [9] has as its system MCF7. In words: Cell cycle arrest in human MCF7 cells assessed as increase in cell population at S phase at 10 uM after 48 hrs by flow cytometry. In kind it is functional, cell-based. The gist of the method:
as §2

Assay [10] concerns A549. As to the kind of experiment: Induction of apoptosis in human A549 cells at 20 to 30 uM after 24 to 48 hrs by annexin V binding assay. In kind it is functional, cell-based. The gist of the method:
(§3)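 Cells seeded in 6-well plates at 1∙10⁶ (NB4) or 0.45∙10⁶ (A549, MCF-7) per well. Treated at 5 (NB4), 20 and 30 (A549) or 10 (MCF-7). Apoptotic cell percentage measured by annexin V binding after 24 and 48 h. Mean of two independent experiments.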

The subject of assay [11] is A549. As to the kind of experiment: Cell cycle arrest in human A549 cells assessed as increase in cell population at S phase at 30 uM after 48 hrs by flow cytometry. In kind it is functional, cell-based. Summed up:
as §2

A short description of assay [12]: Induction of apoptosis in human NB4 cells assessed as cell death. It counts as functional, NB-4. The gist of the method: (§4)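 NB4 acute promyelocytic leukemia cells were grown in RPMI 1640 + GlutaMAX with 10% FBS and penicillin/streptomycin at 37 °C under 5% CO₂. Cells were seeded in 6-well plates at 1∙10⁶ per well and treated for 24 and 48 h; DMSO served as the solvent control. Apoptotic cells were quantified by annexin V binding. Values are the mean of two independent experiments.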

Assay [13] in a line: Cell cycle arrest in human NB4 cells assessed as increase in cell population at S phase at 5 uM after 48 hrs by flow cytometry. In kind it is functional, cell-based. The settings on record: NB-4. Summed up:
as §2

Assay [14] is described as follows: Induction of apoptosis in human NB4 cells assessed as cell death at 5 uM after 24 hrs by annexin V binding assay. In kind it is functional, NB-4. Summed up: as §4
For assay [15], the system named is NB-4. In words: Acceleration of RA-induced granulocytic differentiation in human NB4 cells in presence of all-trans retinoic acid relative to control. In kind it is functional.
Assay [16] can be described thus: Cell cycle arrest at G0/G1 phase in human NB4 cells at 1 uM by flow cytometry. It counts as functional, cell-based. The settings on record: NB-4.
Assay [17] relates to NB-4. As to the kind of experiment: Antiproliferative activity against human NB4 cells assessed as decrease in cell viability at 1 uM after 96 hrs by trypan blue exclusion test. It counts as functional, cell-based. The gist of the method: (§5)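 Log-phase NB4 cells at 0.5 × 10⁶ cells/ml were exposed to test agent alone or combined with 1 µM retinoic acid for 24, 48, 72 and 96 h. At each time point, aliquots were stained with 0.2% trypan blue, and viable and dead cells were counted on a hematocytometer.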

Assay [18] has as its system NB-4. In words: Induction of granulocytic differentiation in human NB4 cells at 1 uM after 24 to 96 hrs by NBT assay. It counts as functional, cell-based. Summed up: (§6)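 NB4 cells were treated with agent, 1 µM retinoic acid, or both, for 24–96 h. Differentiation was scored as reduction of NBT to formazan after PMA stimulation. NBT-positive cells were counted in 5 non-overlapping fields at ×400 and averaged per field. Three independent experiments; mean ± SD.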

Assay [19] relates to NB-4. In words: Acceleration of RA-induced granulocytic differentiation in human NB4 cells at 1 uM after 24 to 96 hrs by NBT assay in presence of 1 uM all-trans retinoic acid relative to control. It counts as functional. The gist of the method:
as §6

Assay [20] can be described thus: Cell cycle arrest in human NB4 cells assessed as increase in cell population at G0/G1 phase at 5 uM after 48 hrs by flow cytometry. In kind it is functional, cell-based. As to conditions: NB-4. The gist of the method:
as §2

Assay [21] concerns NB-4. As to the kind of experiment: Antiproliferative activity against human NB4 cells assessed as decrease in cell viability at 1uM in presence of 1 uM all-trans retinoic acid after 96 hrs by trypan blue exclusion test. In kind it is functional, cell-based. The gist of the method:
as §5

Assay [22] concerns NB-4. In words: Induction of granulocytic differentiation in human NB4 cells at 1 uM after 48 hrs by CD11b assay (reference value: 8.5%). It counts as functional.
Assay [23] has as its system NB-4. As to the kind of experiment: Acceleration of RA-induced granulocytic differentiation in human NB4 cells at 1 uM after 48 hrs by CD11b assay in presence of 1 uM all-trans retinoic acid (reference value: 79.9%). In kind it is functional.
Assay [24] relates to NB-4. In words: Induction of apoptosis in human NB4 cells at 5 uM after 24 to 48 hrs by annexin V binding assay. In kind it is functional, cell-based. Summed up:
as §3

Assay [25] can be described thus: Cell cycle arrest in human NB4 cells assessed as accumulation of cells at G0/G1 phase at 1 uM after 24 hrs by flow cytometry in presence of 1 uM all-trans retinoic acid. It counts as functional, cell-based. As to conditions: NB-4.
The test system of assay [26] is MCF7. In words: Induction of apoptosis in human MCF7 cells at 10 uM after 24 to 48 hrs by annexin V binding assay. In kind it is functional, cell-based. The gist of the method:
as §3

Calls of active or inactive are those of the source. The calls are words filed in the database; no cut-off is given here.

In the case of `C=C(C/C(=C\c1ccc(OC(=O)c2ccccc2)cc1)C(=O)c1ccc(OC)cc1)C(=O)c1ccc(OC)cc1`, the values for the IC50 (in the assay on A549 [1]; in [3]; in the assay with MCF7 [4]) were above 100 µM, 6.7 µM and above 100 µM, respectively. The outcome (in the assay on NB-4 [2]; in assay [5]) was Active.

On to `COc1ccc(C(=O)/C(=C/c2ccccc2Cl)COC(=O)c2ccccc2)cc1`, for which the outcome with A549 [6], with A549 [7], in the assay with MCF7 [8], in the assay on MCF7 [9], in the assay with A549 [10] and in the assay on A549 [11] was Active. The IC50 in the assay on A549 [1] is 20.1 µM; in [3], 7 µM; in the assay on MCF7 [4] it was 9 µM.

Consider `O=[As][As+](=O)[O-]` (configuration not stated) [ARSENIC TRIOXIDE], for which, in assay [12], the Activity is given as 27%.

As for `COc1cccc2c1C(=O)c1c(O)c3c(c(O)c1C2=O)C[C@@](O)(C(=O)CO)C[C@@H]3O[C@H]1C[C@H](N)[C@H](O)[C@H](C)O1` [DOXORUBICIN], the Activity in assay [12] is 80%.

Consider `C=C(C(=O)c1ccc(OC)cc1)C(O)c1ccc([N+](=O)[O-])cc1` (configuration not stated), for which the result (in the assay on MCF7 [8]; in the assay on NB-4 [2]; in the assay on MCF7 [9]; in assay [5]) was Active. Moreover, the half-maximal inhibitory concentration (IC50) in the assay with A549 [1] was 23.8 µM; in [3], 5.4 µM; with MCF7 [4], 11 µM.

For `C=C(C(=O)c1ccc(OC)cc1OC)C(OC(C)=O)c1ccc([N+](=O)[O-])cc1` (configuration not stated), the IC50 with A549 [1] is 43.5 µM; in assay [3] it was 5 µM; in the assay with MCF7 [4], 10.4 µM. In addition, the outcome (with NB-4 [2]; in assay [13]) was Active. Moreover, in assay [14], the Activity is given as above 50%.

For `CC(=O)OC/C(=C\c1ccc(Cl)cc1Cl)C(=O)c1ccccc1`, the result with MCF7 [8] and in the assay on MCF7 [9] was Active. Moreover, the IC50 in the assay on A549 [1] is 97 µM; in assay [3], 6.6 µM; in the assay with MCF7 [4] it was 8.7 µM.

As to `COc1cc2nc(N3CCCN(C)CC3)nc(NC3CCN(Cc4ccccc4)CC3)c2cc1OC`, in the assay on NB-4 [15], the Activity stood at 10%.

In [16], `CC1=C(/C=C/C(C)=C/C=C/C(C)=C/C(=O)O)C(C)(C)CCC1` had an Activity of 17.3%. The outcome with NB-4 [17] was Active.

On to `O=C(/C=C/c1cccc(S(=O)(=O)Nc2ccccc2)c1)NO` [BELINOSTAT], for which the Activity with NB-4 [15] came to 13%; in assay [12], 20%.

As to `C=C(C(=O)c1ccc(OC)cc1)C(OC(C)=O)c1ccc(Cl)cc1Cl` (configuration not stated), the result (in the assay with A549 [6]; in the assay on A549 [7]; in the assay with MCF7 [8]; with NB-4 [2]; with MCF7 [9]; in [13]) was Active. Moreover, the outcome in the assay with A549 [10] and in the assay on A549 [11] was Active. Besides, the figures for the IC50 (in the assay on A549 [1]; in assay [3]; in the assay with MCF7 [4]) were 17.6 µM, 5.4 µM and 8.3 µM, respectively. The Activity in assay [14] is above 50%.

With `C=C(C(=O)c1ccc(OC)cc1)C(OC(=O)c1ccccc1)c1ccc([N+](=O)[O-])cc1[N+](=O)[O-]` (configuration not stated), the result in the assay with A549 [6] was Active. The figures for the 50% inhibitory concentration (IC50) (with A549 [1]; in assay [3]; with MCF7 [4]) were 13 µM, 10 µM and above 100 µM, respectively.

For the molecule `COc1ccc(C(=O)/C(=C/c2ccc([N+](=O)[O-])cc2)CC(C)C)cc1`, the outcome (in the assay with NB-4 [18]; in [16]; in the assay on NB-4 [24]) was inactive. For the same molecule, the half-inhibitory concentration (IC50) was above 100 µM with A549 [1], 0.6 µM in assay [3] and above 100 µM in the assay on MCF7 [4]. The outcome (in the assay on NB-4 [2]; in assay [20]; with NB-4 [21]) was Active. For the same molecule, the Activity worked out at 8% in the assay with NB-4 [19], 9.5% in the assay on NB-4 [22], 87.9% in the assay on NB-4 [23] and 18.2% in [25]. Further, the inhibition result in the assay with NB-4 [17] is “Active”.

With `C=C(C(=O)c1ccc(OC)cc1)C(OC(C)=O)c1c(F)c(F)c(F)c(F)c1F` (configuration not stated), the result in the assay with A549 [6], in the assay with A549 [7], with MCF7 [8], in the assay with MCF7 [9], in the assay on A549 [10] and in the assay with A549 [11] was Active. The values for the half-maximal inhibitory concentration (IC50) (in the assay on A549 [1]; in assay [3]; in the assay on MCF7 [4]) were 14.8 µM, 12.6 µM and 6.7 µM, respectively.

`CCN(CC)C/C(=C\c1ccc([N+](=O)[O-])cc1)C(=O)c1ccc(OC)cc1`: the outcome (in the assay on MCF7 [8]; with NB-4 [2]; in the assay on MCF7 [9]; in assay [13]; in the assay on MCF7 [26]) was Active. Further, the IC50 in the assay on A549 [1] stood at 22 µM; in assay [3] it was 1.2 µM; with MCF7 [4] it was 4.3 µM.

As for `CC(=O)OC/C(=C\c1ccccc1F)C(=O)c1ccccc1`, the values for the 50% inhibitory concentration (IC50) (in the assay on A549 [1]; in assay [3]; with MCF7 [4]) were 68.7 µM, 5.8 µM and 14.6 µM, respectively. The outcome (in the assay on NB-4 [2]; in [13]) was Active. Moreover, the Activity in assay [14] is reported as above 50%.

Values taken from ChEMBL document CHEMBL3421532, “Synthesis and antiproliferative activity of α-branched α,β-unsaturated ketones in human hematological and solid cancer cell lines” (Eur J Med Chem, 2015).
